Experimental findings from PubChem BioAssay AID720702 (The Scripps Research Institute Molecular Screening Center, 2013) are described below.

SMILES strings stand for the structures. “And” between values parts separate entries of the source, which are not always exact repeats. Equal values may be shown once. Screen size: about 370,000 compounds; about 1,200 (0.32%) were called active. The sample holds actives, similar compounds and a random draw of the others, so the mix is not that of the screen. Values without a mark were called inactive.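 How the source made its calls: active means inhibition above the mean of all tested compounds plus 3 SD, set per campaign (cut at about 25% in these data); inactive means the rest.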

Sequence of Tyrosyl-DNA phosphodiesterase 2 (Homo sapiens) (O95551 whole entry, looked up): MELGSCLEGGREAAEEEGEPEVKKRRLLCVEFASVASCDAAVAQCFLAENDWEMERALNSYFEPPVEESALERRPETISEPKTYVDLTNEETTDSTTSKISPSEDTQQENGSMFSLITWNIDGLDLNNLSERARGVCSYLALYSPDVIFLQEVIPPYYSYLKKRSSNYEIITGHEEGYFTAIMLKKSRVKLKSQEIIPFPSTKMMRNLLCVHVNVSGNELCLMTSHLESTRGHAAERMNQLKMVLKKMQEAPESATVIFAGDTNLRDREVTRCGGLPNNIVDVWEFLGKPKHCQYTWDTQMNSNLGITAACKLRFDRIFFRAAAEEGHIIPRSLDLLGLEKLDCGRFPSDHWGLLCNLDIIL

The target in the test is Tyrosyl-DNA phosphodiesterase 2 (Homo sapiens) (UniProt O95551). Nature of the test: human TDP2 enzyme inhibitors, primary screen, biochemical, epi absorbance, recombinant enzyme (AID 720702).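 Further: 0% = DMSO with enzyme and 100% = buffer with substrate but no TDP2.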 The settings on record: recombinant TDP2, T5PNP hydrolysis, p-nitrophenol absorbance 415 nm; at 12.8 µM; active compounds read high. The essentials: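 Test system: Human TDP2 enzyme | Reagent: 5 mM T5PNP | Compound dosing: 12.8 µM single point, 1% DMSO | Incubation: Enzyme reaction with compound for 2 h at 37 °C | Technique: p-Nitrophenol epi absorbance | Read-out: % inhibition relative to enzyme-containing and enzyme-free wells | Benchmarks: High control without enzyme, low control DMSO plus TDP2 | Replicates: Singlicate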
As a reminder, the inhibition is the change of the read-out against control, counted positive when it falls. In the case of `COc1cccc(NC(=O)C2C(c3ccccc3)C2(Cl)Cl)c1` (stereo unspecified), the inhibition was 0.37%.
On to `O=C1Nc2ccccc2OC1CC(=O)N1CCCCCCC1` (stereo unspecified), for which the inhibition is 4.41%.
Then `Cc1sc2nc(SCC(=O)c3ccc(O)c(O)c3)n(Cc3ccco3)c(=O)c2c1C`, with -1.34%; and `O=C1CC(c2ccc3c(c2)OCO3)N=C2N(CC3CC3)C/C(=C/c3ccccc3)N12` (stereo unspecified), with 7.53%.
Then `O=C(NCCC1=CCCCC1)C1CCN(S(=O)(=O)c2ccc(Cl)s2)CC1`, with 6.48%; and `NS(=O)(=O)c1ccc(CCNC(=O)c2nc(CS(=O)(=O)c3ccc(Cl)cc3)no2)cc1`, with -7.74%.
Then `Oc1c(C=Nc2cccc3nsnc23)ccc2ccccc12`, with 59.5% (active); and `COc1cccc(NC(=O)[C@H](Cc2c[nH]c3ccccc23)NC(=O)[C@@H]2Cc3ccccc3CN2)c1`, with -6.32%.
As for `CCCCNC(=O)C[C@H]1C[C@@]2(C(=O)OC)C(=C[C@H](COCc3ccccc3)O[C@@H]2C)N(Cc2ccc(Cl)cc2Cl)C1=O`, the inhibition was -0.01%.
The same measure for `COc1cc(/C=C/C(=O)n2cnc3ccccc32)cc(OC)c1OC`: -7.12%; for `Cc1ccc(OCCCCN2CCCCC2)c(Br)c1`: 5.22%.
The same measure for `Cc1ccc(OCCCCc2c(C)n[nH]c2C)cc1`: 25.9% (active).
Then `O=C(Nc1nccs1)C1CCN(S(=O)(=O)c2ccc(Cl)c(C(F)(F)F)c2)CC1`, with 1.48%; and `C=CCc1cc(C)ccc1OCCCn1ccnc1`, with -6.81%.
Take `C=CCN1CN(S(=O)(=O)c2ccc(OC)cc2)c2nc3ccccc3nc21`: the inhibition was -10.2%.
Then `COC(=O)C1CN(CCc2ccccc2)CCS(=O)(=O)N1Cc1ccc(F)cc1` (stereo unspecified), with -8.99%; and `Cc1cc(C)nc(SC2CCCCC2NS(=O)(=O)c2ccc(Cl)cc2)n1` (stereo unspecified), with 4.56%.
The same measure for `Cc1[nH][nH]c(=O)c1C(c1ccc(-c2ccc(Cl)cc2)o1)c1c(C)[nH][nH]c1=O`: 30% (active); for `N[C@@H](Cc1ccccc1)C(=O)N1CCC[C@@H]1C(=O)N1CCC2CCN(S(=O)(=O)c3ccccc3)CC21` (stereo partly specified): 2.14%.
On to `COc1ccc(N2CCN(CCNS(=O)(=O)c3ccc(Cl)s3)CC2)cc1`, for which the inhibition is -1.58%.
Then `C=CCN(C)CC#Cc1ccccc1`, with -6.66%; and `CCOC(=O)C1=C(C)OC(N)=C(C#N)C1c1cncc(-c2ccc(F)cc2)c1` (stereo unspecified), with 2.25%.
Regarding `CCN1C(=O)c2cccc3c(N)ccc1c23`, the inhibition is 30.9% (active).
Then `CCCCNC(=O)C[C@@H]1C(=O)N(CCc2ccc(Cl)cc2)C2=CCCC[C@]21C(=O)OCC`, with 8.61%.
The same measure for `COc1ccc(C(=O)OCCN2CCN(C3CN(Cc4cn(Cc5ccccc5F)nn4)S(=O)(=O)C3)CC2)cc1OC` (stereo unspecified): 11.2%; for `COc1ccc(C)cc1NC(=S)Nc1ccccc1SC`: 1.04%.
In the case of `CCCCNC(=O)CCn1nc(-c2ccc(Cl)cc2)ccc1=O`, the inhibition is 29.2% (active).
The same measure for `O=C1C(Cl)=C(Oc2ccccc2)C(=O)c2ccccc21`: 3.22%; for `CCCn1c2ccccc2c2cnn(CC(=O)NCCCN3CCCCC3CC)c(=O)c21` (stereo unspecified): -29.8%.
The same measure for `COc1ccc(CSc2nnc(SCC(=O)Nc3ccccc3C(F)(F)F)s2)cc1`: -0.45%.
As for `O=C1OC(Oc2ccc(Br)cc2)(c2ccccc2)c2ccccc21` (stereo unspecified), the inhibition was -5.92%.
Then `COc1ccccc1CCn1cnc(-c2ccccc2)c1C(C)C`, with -1.89%.
The same measure for `CCCCCc1ccc(-c2ccc(OCC)cc2)nc1`: -8.17%; for `N#Cc1ccc(C(=O)Nc2nc(-c3cccs3)c(C(=O)C(F)(F)F)s2)cc1`: -0.4%.
In the case of `Nn1cnnc1N/N=C/c1cc([N+](=O)[O-])c(Cl)cc1Cl`, the inhibition is 39.5% (active).
With `C=CCO/N=C(\C)c1c(O)c(C)c(-c2ccccc2)n(-c2ccccc2)c1=O`, the inhibition is -4.01%.
Then `COc1ccccc1CCNC(=O)C(=O)NCCC1CCCCN1S(=O)(=O)c1cccs1` (stereo unspecified), with -2.28%; and `C=CCN(Cc1ccc2c(c1)OCO2)C(C#CC1CC1)C(C)(C)C` (stereo unspecified), with 0.99%; and `CCCCNC(=O)C(C)N(CCN(C)C)C(=O)CCCCCN1C(=O)NC(c2ccc(Cl)cc2)C(C(=O)OCc2ccccc2)=C1C` (stereo unspecified), with -0.25%.
The same measure for `CCc1ccc(-c2nn(-c3ccccc3)cc2CSC(=N)N)cc1`: -12%; for `C[C@H](C(=O)N(C)c1ccccc1)[C@@H](O)c1ccc2ccccc2c1`: 6.57%; for `CCSC(C)CC1C/C(=N/O)c2c(C)noc2C1` (stereo unspecified): 4.33%.
The same measure for `C=CCn1c(P(C)(=O)O)nc2ccccc21`: 2.29% and 0.31%; for `O=C(NC1=CC(=O)c2ccccc2C1=O)c1ccccc1`: 44.5% (active).
On to `O=C(NC1CCCC1)C1CSCCS(=O)(=O)N1Cc1ccccc1` (stereo unspecified), for which the inhibition is 7.85%.
As for `COc1ccc(C(=O)OCc2cc(=O)n3ccsc3n2)cc1F`, the inhibition was -6.94%.
Then `C=CCN1C(=O)[C@@H](CC(=O)NCCCCc2ccccc2)[C@]2(C(=O)OCC)CCCCC/C=C/12`, with 3.84%; and `CCOc1ccc(C(C)NC(=O)CN2C(=O)NC3(CCCCC3)C2=O)cc1OCC` (stereo unspecified), with -6.82%.
Then `Cc1ccccc1NC(=O)C(C)OC(=O)CCC(=O)N(CC(C)C)c1c(N)n(CC(C)C)c(=O)[nH]c1=O` (stereo unspecified), with -3.56%; and `CN(C)C(=O)N1CCN(C(=O)[C@@H](Cc2ccccc2)NC(=O)[C@H]2O[C@@H](n3ccc(N)nc3=O)[C@H](O)[C@@H]2O)CC1`, with 8.58%.
Then `Cc1nn(-c2ccccc2)c2c1C(c1ccc(F)cc1)C(C#N)=C(N)O2` (stereo unspecified), with 78.5% (active); and `CCN(CC(=O)NCc1cccs1)c1nnnn1-c1ccccc1`, with -4.19%; and `C=CCn1c(N)c(C(=O)OCC(C)C)c2nc3ccccc3nc21`, with 30.5% (active).
`COc1ccccc1/C=N/N1CCN(Cc2ccccc2Cl)CC1`: the inhibition is -9.24%.
For `COc1ccc2c(c1)c(=Cc1ccc(N(C)C)cc1)c1cc(-c3ccccc3)[n+](C)n12`, the inhibition was 28.4% (active).
Then `Fc1ccc2nc(COCc3nc4ccc(F)cc4[nH]3)[nH]c2c1`, with -1.58%.
